Results published in ChEMBL document CHEMBL1124443, “2'-Fluorinated isonucleosides. 1. Synthesis and biological activity of some methyl 2'-deoxy-2'-fluoro-2'-pyrimidinyl-D-arabinopyranosides” (J Med Chem, 1989).

What was measured:
[1] = Therapeutic effect of compound (25 mkdx3) on mice with L1210/5-FU leukemia; No effect; settings: mouse
Mus musculus [2] = assay: Percent increase in life span of leukemic mice administered, with compound at 25 mkdx3, on days 1,3,6; assay type: functional
Method in brief: (§1)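 L1210 cells (10^6) were implanted ip on day 0 in female DBA/2 mice. Dosing was 5 or 25 mg/kg/day on days 1, 3 and 6 (3 doses). Daily survival monitoring; % increase in life span versus untreated controls.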

Mus musculus [3] = assay: Percent increase in life span of leukemic mice administered, with compound at 5 mkdx3, on days 1,3,6; assay type: functional; method in brief: as §1
Mus musculus [4] = organism: Mus musculus; assay: Weight loss in mice treated with compound at 100 mkdx5; assay type: functional
Method in brief: (§2)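 Female DBA/2 mice (19–20 g) bearing ip L1210 leukemia (10^6 cells, day 0) were dosed ip daily for 5 consecutive days starting on day 1. Mice were weighed daily, and weight loss was recorded as body weight in g.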

Mus musculus [5] = organism: Mus musculus; assay: Weight loss in mice treated with compound at 200 mkdx5; assay type: functional; method in brief: as §2
Mus musculus [6] = organism: Mus musculus; assay: Weight loss in mice treated with compound at 50 mkdx5; assay type: functional; method in brief: as §2
Mus musculus [7] = assay: Percent increase in life span of leukemic mice administered, with compound at 100 mg/kgx5, intraperitoneally; assay type: functional; settings: ip, route intraperitoneal
Method in brief: (§3)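 Female DBA/2 mice (19–20 g) received 10^6 L1210 cells ip on day 0. Drug was given ip once daily for 5 consecutive days starting day 1. Survival was monitored daily. % ILS was derived from mean survival versus untreated mice.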

Mus musculus [8] = assay: Percent increase in life span of leukemic mice administered, with compound at 50 mg/kgx5, intraperitoneally; assay type: functional; settings: ip, route intraperitoneal; method in brief: as §3

Row | Structure (SMILES) | ILS [1] | ILS (Mus musculus [2]) [%] | ILS (Mus musculus [3]) [%] | Weight loss (Mus musculus [4]) [g] | Weight loss (Mus musculus [5]) [g] | Weight loss (Mus musculus [6]) [g] | ILS at 100 mg/kg (Mus musculus [7]) [%] | ILS at 50 mg/kg (Mus musculus [8]) [%]
1 | O=c1[nH]cc(F)c(=O)[nH]1 [FLUOROURACIL] | No effect | 88 | 41 | 14 | 14 | 14 | – | –
2 | Nc1ccn([C@@H]2O[C@H](CO)[C@@H](O)[C@@H]2O)c(=O)n1 [CYTARABINE] | – | – | – | – | – | – | 126 | 104
